An excerpt weighted towards active compounds, which were near 3.1% of everything screened.
miR122 inh: blocks miR-122 activity in Huh7 sensor cells. activation (reporter increase), % at 12.5 µM. 0.3% of 340,000 active. Huh7 miR-122 Renilla luciferase sensor, 48 h; neutral wells = 0, positive control = 100;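 active means mean replicate activation score at least 90 and every replicate individually at or above 90; inconclusive means only one of the two criteria met; inactive means neither criterion met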;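 further: higher luciferase means less miR-122 activity so hits act as miR-122 inhibitors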
rRNA inh HTS: selective bacterial rRNA inhibition in E. coli. E. coli WT GFP vs humanized-ribosome RFP mutants, fluorescence, 24 h; stronger effect = lower value; DMSO median 0, no signal -100. GFP signal change (wild-type ribosome), % (test concentration not listed). 1.6% of 350,000 active;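 active means significant combined selectivity score with lowered wild-type GFP, culture density cut under 30%, mutant RFP and density less affected; inactive means any of these conditions unmet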
DENV2 CPE: protects cells from dengue virus 2 cytopathic effect | AID 651640 | 1.7% of 350,000 active | DENV2-infected cells, cytopathic effect rescue, plate reader | CPE inhibition, % at 9.99 µM; in the data active means CPE inhibition above about 20%, passing the limit was not always enough; inconclusive means no clear call, values can overlap the other calls; tested in BHK-21 cells;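 further: 0% = median of neutral control wells and 100% = median of positive control wells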
Cneo AK release: causes C. neoformans cell lysis; adenylate kinase release luminescence, 4 h; normalised: neutral wells 0, clomiphene wells 100; lysis activity, % at 15 µM; 0.2% of 360,000 active; AID 651654;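 active means mean lysis activity across replicates of at least 80%, whatever share of replicates individually reach that level; inactive means mean lysis activity below 80%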
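Material: C. neoformans cells; Schedule: 4 h static compound exposure, 37 °C, read 1 h post-reagent; Measured by: adenylate kinase release luminescence; Read-out: signal increase indicating cell lysis; Controls: Clomiphene as positive lysis control.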
E-selectin induc: E-selectin induction on HUVECs. P16581. HUVEC E-selectin immunofluorescence imaging; normalized: neutral wells 0, TNF-alpha wells 100. activation, % at 7.58 µM. 0.37% of 260,000 active. AID 686992;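 active means mean E-selectin-positive cell signal at least 10% of the positive control, reached in at least 60% of replicates, without over 20% cell loss; inconclusive means no rule given, readout overlaps actives, possibly toxicity-flagged; inactive means the rest, including those meeting only one limit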
Target sequence (P16581 whole entry, looked up): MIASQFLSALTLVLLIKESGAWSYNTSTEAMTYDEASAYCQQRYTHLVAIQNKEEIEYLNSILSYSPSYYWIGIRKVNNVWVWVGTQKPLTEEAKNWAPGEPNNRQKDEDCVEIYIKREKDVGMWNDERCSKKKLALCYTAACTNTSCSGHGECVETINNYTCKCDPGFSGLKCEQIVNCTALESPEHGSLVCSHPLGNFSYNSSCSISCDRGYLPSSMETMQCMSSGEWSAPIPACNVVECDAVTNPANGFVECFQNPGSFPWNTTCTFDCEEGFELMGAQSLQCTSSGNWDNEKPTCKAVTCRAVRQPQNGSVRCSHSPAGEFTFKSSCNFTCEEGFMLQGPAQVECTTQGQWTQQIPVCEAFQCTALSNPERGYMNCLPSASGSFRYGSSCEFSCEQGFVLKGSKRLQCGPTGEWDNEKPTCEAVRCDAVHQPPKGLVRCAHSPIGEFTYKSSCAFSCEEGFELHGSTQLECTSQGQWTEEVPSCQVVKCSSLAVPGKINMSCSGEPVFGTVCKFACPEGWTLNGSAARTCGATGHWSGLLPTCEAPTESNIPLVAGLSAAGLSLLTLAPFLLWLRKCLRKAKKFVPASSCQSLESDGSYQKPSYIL
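material = human umbilical vein endothelial cells (HUVEC), E-selectin induction | quantity = 3,000 cells/well | medium = EGM-2 growth medium on 0.1% gelatin-coated wells | technique = immunofluorescence imaging | read-out basis = % PE-positive cells | control set = TNF-alpha positive control, DMSO neutral control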
An asterisk follows results filed as active; ? = inconclusive; . = no result given; [ ] = remark or other dose.

SMILES	miR122 inh	rRNA inh HTS	DENV2 CPE	Cneo AK release	E-selectin induc
Cc1cc(=O)oc2cc(OC(C)C(=O)O)c(Cl)cc12 (centres undefined)	-1	.	.	-2	.
Cc1ccc(C2(C)NC(=O)N(CC(=O)Nc3ccccc3C(=O)NC3CCCC3)C2=O)cc1 (centres undefined)	2	-4	62*	0	0
C[C@@H]1CN([C@H](C)CO)C(=O)c2cccc(NC(=O)c3nc4ccccc4s3)c2O[C@H]1CN(C)C(=O)NC1CCCCC1	0[16.7 µM]	-8	45*	-1	-2
CC1(C(=O)NS(=O)(=O)c2ccccc2)CCN1C(=O)Cc1cccs1 (centres undefined)	6	8	?	0	.
CO[C@H]1CN(C)C(=O)c2ccc(NC(=O)Cc3ccccc3)cc2OC[C@H](C)NC[C@@H]1C	.	-1	-9	.	0
C[C@H]1CCCCO[C@H](CN(C)C(=O)Nc2ccc(F)cc2)[C@@H](C)CN([C@@H](C)CO)C(=O)c2cc(NS(=O)(=O)c3ccc(Cl)cc3)ccc2O1	35[16.7 µM]	-2	.	85*	0
CCNC(=O)[C@@H]1[C@@H](CO)[C@@H]2Cn3c(ccc(-c4ccccc4)c3=O)[C@H]1N2C(=O)CC1CC1	.	0	3	.	0
C[C@H]1CN([C@@H](C)CO)C(=O)Cc2cc(NC(=O)Cc3cn(C)c4ccccc34)ccc2O[C@@H]1CN(C)C(=O)Nc1ccc(C(F)(F)F)cc1	4[16.7 µM]	3	?	1	50*
COc1ccc(NC(=O)N(C)C[C@H]2OCCCC[C@@H](C)Oc3ccc(N(C)C)cc3C(=O)N([C@@H](C)CO)C[C@H]2C)cc1	-3[16.7 µM]	0	.	.	0
O=C(Nc1cccc(Cl)c1)N1C[C@@H]2[C@H](c3ccccc31)[C@@H](CO)N2C(=O)c1cccnc1	-20[16.7 µM]	-51*	3	-3	0
COc1ccc(CN(C)C[C@@H]2Oc3ccc(NC(=O)CCN4CCOCC4)cc3C(=O)N([C@@H](C)CO)C[C@@H]2C)cc1	-2[16.7 µM]	-1	-4	-2	0
O=C(Nc1ccc([N+](=O)[O-])cc1)N1CCCCCC1	.	0	0	-3	0
C[C@@H]1CCCCO[C@H](CN(C)C(=O)Nc2ccc(C(F)(F)F)cc2)[C@H](C)CN([C@@H](C)CO)C(=O)c2cc(NC(=O)Nc3ccc(C(F)(F)F)cc3)ccc2O1	7[16.7 µM]	-1	30*	4	0
COc1ccc(S(=O)(=O)N(C)C[C@@H]2Oc3ccc(NC(=O)c4ccncc4)cc3C(=O)N([C@H](C)CO)C[C@H]2C)cc1	-9[16.7 µM]	-3	15	33	28*
COc1cc(OC)c(OC)cc1CNc1cc(C)ccc1OC	.	-9	-1	1	.
CC1=CC2=NC(=O)/C(=C\c3cccn3CCOc3ccccc3C)C(=N)N2O1	147*	-14	8	1	1
COc1cccc(NC(=O)N2C[C@H](O)COC[C@H]3O[C@H](CC(=O)NC4CCCC4)CC[C@@H]32)c1	-2[16.7 µM]	-2	2	-4	0
COc1cccc(CNC(=O)[C@@H]2CCCN2C(=O)[C@H]2CCCCN2C(=O)c2ccc(Cl)cc2)c1	.	-16	78*	.	0
CSc1nc(-c2ccc(C)cc2)[nH]c1S(=O)(=O)c1ccccc1	126*	.	.	-3	.
C[C@@H]1CN([C@@H](C)CO)C(=O)c2cc(NS(C)(=O)=O)ccc2O[C@@H](C)CCCCO[C@H]1CN(C)Cc1ccccc1	7[16.7 µM]	4	.	.	0
CC1CCCN(C(=O)Cn2nnc(-c3cccnc3)n2)C1 (centres undefined)	91*	.	.	0	.
O=C(/C=C/[C@H]1O[C@@H](n2ccc(=O)[nH]c2=O)[C@H](O)[C@@H]1O)NCc1cccs1	-7	.	23*	-3	.
NC(=NCCc1c[nH]c2ccccc12)NS(=O)(=O)c1ccc(F)cc1	.	-20*	5	.	1
O=C(c1ccc(NC2=NC3CS(=O)(=O)CC3S2)cc1)N1CCN(c2ccccc2)CC1 (centres undefined)	.	7	0	2	-1
Cc1noc(C)c1NC(=O)N(C)C[C@@H]1OCCCC[C@@H](C)Oc2ccc(NC(=O)NC3CCCCC3)cc2C(=O)N([C@H](C)CO)C[C@@H]1C	10[16.7 µM]	5	5	-2	.
SMILES	miR122 inh	rRNA inh HTS	DENV2 CPE	Cneo AK release	E-selectin induc
COCC#Cc1cnc2c(c1)C(=O)N([C@H](C)CO)C[C@@H](C)[C@@H](CN(C)Cc1ccccc1)O2	-1[16.7 µM]	6	8	4	0
CCCNC(=O)C[C@@H]1CC[C@@H]2[C@H](COC[C@H](O)CN2C(=O)Nc2ccc3c(c2)OCO3)O1	-1[16.7 µM]	1	-1	-2	0
CCC(=O)N1CC2(CN(C(=O)CN3CCOCC3)C2)c2c([nH]c3cc(OC)ccc23)[C@H]1CO	.	0	18	.	0
C[C@H]1CN([C@@H](C)CO)C(=O)Cc2cc(NS(=O)(=O)c3cn(C)cn3)ccc2O[C@@H]1CN(C)Cc1ccc(C(F)(F)F)cc1	6[16.7 µM]	0	.	.	-14
COc1ccc2c3c([nH]c2c1)[C@@H](CO)N(C(=O)CN(C)C)CC31CCN(CC2CC2)CC1	.	7	6	.	0
C[C@@H]1CCCCO[C@H](CN(C)C(=O)Nc2ccc(F)cc2)[C@H](C)CN([C@@H](C)CO)C(=O)c2cc(NS(=O)(=O)c3ccc(Cl)cc3)ccc2O1	-2[16.7 µM]	0	-3	94*	1
COc1ccc(CNC(=O)C[C@@H]2C=C[C@H](NS(=O)(=O)c3cccc(OC)c3)[C@H](CO)O2)cc1	.	-2	0	-4	0
O=C(Cc1c(Cl)cccc1Cl)Nc1cccc(S(=O)(=O)N2CCOCC2)c1	.	-23*	3	.	5
Cc1c(C(=O)NCc2ccco2)oc2ccccc12	2	-5	-4	-18	48*
C[C@@H]1CN([C@@H](C)CO)C(=O)Cc2cc(NC(=O)CCCCCC(=O)Nc3ccccc3N)ccc2O[C@H]1CN(C)Cc1ccc(C(F)(F)F)cc1	-18[16.7 µM]	-4	50*	5	0
O=C1/C(=C\c2ccc(Cl)cc2)CCC1CNc1ccc(Cl)cc1 (centres undefined)	.	-14	63*	.	0
Cc1ccc(S(=O)(=O)N(C)C[C@H]2Oc3ccc(NC(=O)Cc4ccccc4)cc3C(=O)N([C@H](C)CO)C[C@@H]2C)cc1	-6[16.7 µM]	0	66*	-3	0
COc1ccc(S(=O)(=O)Nc2cccc3c2O[C@@H](CN(C)S(=O)(=O)c2ccc(OC)cc2)[C@@H](C)CN([C@H](C)CO)C3=O)cc1	.	0	.	.	0
O=C(Nc1ncc([N+](=O)[O-])s1)c1ccc2c(c1)OCO2	-3	-26	10	-4	.
CC(C)NC(=O)Nc1ccc2c(c1)C(=O)N([C@@H](C)CO)C[C@H](C)[C@@H](CN(C)Cc1ccc(C(=O)O)cc1)O2	7[16.7 µM]	4	-4	-1	-7
Cc1ccc(C(=O)Nc2scc(-c3ccccc3)c2C(=O)O)o1	.	-34*	2	.	-4
CC(=O)N1[C@H](CO)[C@@H](c2ccccc2)C12CN(C(=O)c1cnccn1)C2	.	4	-10	.	0
CC=Cc1ccc2n(c1=O)C[C@@H]1[C@@H](CO)[C@H](C(=O)NCC3CCCCC3)N(C(=O)CC)[C@H]21 (mixture of isomers)	7[16.7 µM]	1	.	.	0
CCN(CC(=O)Nc1cc(Cl)ccc1C)C(=O)c1ccc2c(c1)NC(=O)C(C)S2 (centres undefined)	8	-2	50*	2	.
Brc1ccc(/C=N/n2cnnc2)s1	.	-51*	-5	.	5
